Results on 17 compounds are retold here after ChEMBL document CHEMBL3124872, “Discovery and early development of TMC647055, a non-nucleoside inhibitor of the hepatitis C virus NS5B polymerase” (J Med Chem, 2014).

The nature of series [1]: Cytotoxicity against human MT4 cells. It counts as cell-based.
Series [2] in a line: Binding affinity to His6-tagged Hepatitis C virus Con 1b NS5B delta21 RNA dependent RNA polymerase expressed in Escherichia coli Rosetta 2 (DE3) by surface plasmon resonance analysis. Details: species or system Hepatitis C virus (isolate Con1). In outline:
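Surface plasmon resonance binding to NS5B polymerase of the stated genotype; association and dissociation rate constants measured, from which Kd and residence half-life were derived; median Kd reported.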
A general note: Surface plasmon resonance follows binding to a sensor surface in real time, without labels.

Series [3] deals with Hepatitis C virus. Briefly: Antiviral activity against Hepatitis C virus genotype 1b infected in human HuH7 cells after 72 hrs by luciferase reporter gene assay in presence of 40% human plasma relative to control. The format is functional, Hepacivirus hominis, Huh-7. Background: Reporter assays use an easily measured gene product as a stand-in for the process of interest.
The nature of series [4]: Cytotoxicity against human HuH7 cells. The format is cell-based, Huh-7.
For series [5], the system named is Hepatitis C virus. In words: Antiviral activity against Hepatitis C virus genotype 1b infected in human HuH7 cells after 72 hrs by luciferase reporter gene assay. It counts as functional, organism-based, Hepacivirus hominis. The conditions noted are these: Huh-7, 72 h.
Series [6] in a line: Drug uptake in Sprague-Dawley rat liver at 10 mg/kg, po after 7 hrs. The conditions noted are these: read-out: Drug uptake. Details: dose 10 mg/kg, route oral. The format is ADME, organism-based.
Series [7] can be described thus: Oral bioavailability in Sprague-Dawley rat at 10 mg/kg. The format is ADME, organism-based. To be noted: in vivo.
Series [8] in a line: Ratio of drug level in liver to plasma in Sprague-Dawley rat at 10 mg/kg, po after 7 hrs. The format is ADME, organism-based. The arrangement: dose 10 mg/kg, route oral.
Series [9] in a line: Drug metabolism in rat liver microsomes after 15 mins. The format is ADME. To be noted: read-out: Drug metabolism. In general terms: Liver microsomes are a subcellular fraction often used to study metabolism.
Series [10] in a line: Drug metabolism in human liver microsomes at 5 uM after 15 mins. The format is ADME. The conditions noted are these: read-out: Drug metabolism. In outline:
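Stability in human liver microsomes: test compound at 5 μM, incubated 15 min; reported as percentage of compound metabolized.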

Series [11] in a line: Plasma clearance in Sprague-Dawley rat at 2 mg/kg, iv and 10 mg/kg, po. The format is ADME, organism-based.
The test system of series [12] is Hepatitis C virus. Briefly: Antiviral activity against Hepatitis C virus genotype 1a infected in human assessed as reduction in plasma HCV RNA level administered for 10 days measured on day 11. The format is functional, organism-based. To be noted: Hepacivirus hominis, subtype 1a. In outline: (§1)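 HCV genotype 1a- and 1b-infected patients received oral 1000 mg b.i.d. together with an NS3/4A protease inhibitor at 150 mg q.d. for 10 days. The read-out was the median decrease in plasma HCV RNA (log10 IU/mL) at day 11.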

For series [13], the system named is Hepatitis C virus. Briefly: Antiviral activity against Hepatitis C virus genotype 1b infected in human HuH7 assessed as clearance of replicon cells at 0.25 uM preincubated for 2 weeks followed by 3 week rebound phase by RT-PCR analysis. It counts as functional, organism-based. To be noted: Hepacivirus hominis, Huh-7. The method, boiled down: (§2)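 Huh7-Luc replicon cells incubated 14 days with compound alone or in combination, followed by a 3-week rebound phase without inhibitor; replicon RNA followed for clearance and rebound.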

Series [14] deals with Hepatitis C virus. In words: Antiviral activity against Hepatitis C virus genotype 1b infected in human HuH7 assessed as suppression of formation of resistant colonies at 0.2 uM preincubated for 2 weeks followed by 3 week rebound phase by RT-PCR analysis. The format is functional, organism-based. The conditions noted are these: Hepacivirus hominis, Huh-7. The method, boiled down: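 Colony formation test in Huh7-Luc replicon cells incubated for 2−3 weeks with inhibitor alone (0.20 μM), scored for formation of resistant colonies.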

Series [15] deals with Hepatitis C virus. Briefly: Antiviral activity against Hepatitis C virus genotype 1b infected in human assessed as reduction in plasma HCV RNA level administered for 10 days measured on day 11. It counts as functional, organism-based. To be noted: Hepacivirus hominis. In outline: as §1
Series [16] has as its system Hepatitis C virus. In words: Antiviral activity against Hepatitis C virus genotype 1b infected in human HuH7 assessed as rebound of replicon RNA at 0.25 uM preincubated for 2 weeks followed by 3 week rebound phase by RT-PCR analysis. The format is functional, organism-based. The conditions noted are these: Hepacivirus hominis, Huh-7. In outline:
as §2

Activity calls are given as the source filed them. The rule behind the calls is not given here. Bounds are passed on as bounds.

Turning to `COc1ccc2c(c1)C=C1Cn3c-2c(C2CCCCC2)c2ccc(cc23)C(=O)NS(=O)(=O)N(C)CCCCCCN(C)C1=O`, the CC50 in series [1] and in [4] was more than 25 µM in each case. Moreover, in series [2], the Kd (as a rule, the free concentration of one partner at which half of the binding sites on the other are occupied at equilibrium, for simple one-to-one binding) came to 0.0008 µM. Also, in [3], the “fold change (FC)” value is listed as 10.

For the compound `COc1ccc2c(c1)C=C1Cn3c-2c(C2CCCCC2)c2ccc(cc23)C(=O)NS(=O)(=O)N(C)CCCCN(C)C1=O`, the CC50 in series [1] and in [4] was more than 25 µM throughout. Also, in series [5], the EC50 (in general, the midpoint of the concentration-response curve) came out at 0.075 µM.

As for `COc1ccc2c(c1)C=C1Cn3c-2c(C2CCCCC2)c2ccc(cc23)C(=O)NS(=O)(=O)N(C)CCCN(C)C1=O`, the CC50 in series [1] and in [4] was more than 25 µM throughout. Further, the Kd in series [2] was found to be 0.007 µM. Moreover, the “fold change (FC)” value in series [3] is 10.

Consider `COc1ccc2c(c1)C=C1Cn3c-2c(C2CCCCC2)c2ccc(cc23)C(=O)NS(=O)(=O)N(C)CCCCCNC1=O`, for which the concentration at 7 h in series [6] was 6320 ng/g. The CC50 in series [1] and in series [4] was more than 25 µM in each case. Moreover, the Kd in series [2] stood at 0.0009 µM. Moreover, in series [3], the “fold change (FC)” value worked out at 10.

`COc1ccc2c(c1)C=C1Cn3c-2c(C2CCCCC2)c2ccc(cc23)C(=O)NS(=O)(=O)N(C)CCN(C)CCNC1=O`: the CC50 in series [1] and in series [4] was more than 25 µM throughout. In addition, the “fold change (FC)” value in series [3] is given as 10.

As for `COc1ccc2c(c1)C=C1Cn3c-2c(C2CCCCC2)c2ccc(cc23)C(=O)NS(=O)(=O)N2CCN(CCNC1=O)CC2`, the CC50 in series [1] and in series [4] was more than 25 µM in each case. For the same compound, the Kd in series [2] amounted to 0.025 µM. The “fold change (FC)” value in series [3] is reported as 10.

`CN1CCOCCN(C)S(=O)(=O)NC(=O)c2ccc3c(C4CCCCC4)c4n(c3c2)CC(=Cc2cc(Cl)ccc2-4)C1=O`: the CC50 in series [1] and in series [4] was more than 25 µM throughout. In series [2], this compound registered a Kd of 0.0015 µM. The “fold change (FC)” value in series [3] is listed as 10.

As for `CN1CCOCCN(C)S(=O)(=O)NC(=O)c2ccc3c(C4CCCCC4)c4n(c3c2)CC(=Cc2cc(F)ccc2-4)C1=O`, the concentration at 7 h in series [6] was 6560 ng/g. Also, the CC50 in [1] and in [4] was more than 25 µM throughout. In addition, the “fold change (FC)” value in series [3] is on record as 10.

For the compound `COc1ccc2c(c1)C=C1Cn3c-2c(C2CCCCC2)c2ccc(cc23)C(=O)NS(=O)(=O)N(C)CCCCNC1=O`, the CC50 in series [1] and in series [4] was more than 25 µM each time. The Kd in series [2] worked out at 0.0071 µM. Besides, the “fold change (FC)” value in series [3] stood at 10.

Turning to `COc1ccc2c(c1)C=C1Cn3c-2c(C2CCCCC2)c2ccc(cc23)C(=O)NS(=O)(=O)NCCCCN(C)C1=O`, the CC50 in series [1] and in [4] was more than 25 µM in each case. This compound showed a Kd in series [2] of 0.015 µM. For the same compound, the “fold change (FC)” value in [3] was 10.

Consider `COc1ccc2c(c1)C=C1Cn3c-2c(C2CCCCC2)c2ccc(cc23)C(=O)NS(=O)(=O)N(C)CCN2CCN(CC2)C1=O`, for which the concentration at 7 h in series [6] came out at 299 ng/g. The CC50 in series [1] and in series [4] was more than 25 µM each time. Moreover, the “fold change (FC)” value in series [3] is listed as 10.

Consider `COc1ccc2c(c1)C[C@@H]1Cn3c-2c(C2CCCCC2)c2ccc(cc23)C(=O)NS(=O)(=O)N(C)CCOCCN(C)C1=O`, for which, in [6], the concentration at 7 h was determined as 898 ng/g. For the same compound, the CC50 in series [1] and in series [4] was more than 25 µM in each case. Further, the “fold change (FC)” value in series [3] is 10.

In the case of `COc1ccc2c(c1)C[C@H]1Cn3c-2c(C2CCCCC2)c2ccc(cc23)C(=O)NS(=O)(=O)N(C)CCOCCN(C)C1=O`, the CC50 in series [1] and in series [4] was more than 25 µM throughout. Moreover, the “fold change (FC)” value in series [3] came out at 10.

As for `COc1ccc2c(c1)[C@@H]1C[C@]13Cn1c-2c(C2CCCCC2)c2ccc(cc21)C(=O)NS(=O)(=O)N(C)CCOCCN(C)C3=O`, the concentration at 7 h in series [6] amounted to 3200 ng/g. Besides, in [7], the bioavailability (commonly the share of a dose that reaches the circulation, judged against a reference dose that is usually intravenous) turned out to be 51%. For the same compound, in series [8], the Kp (as a rule, the ratio of the level in a tissue or fluid to that in plasma or blood) at 7 h came to 38. Further, the metabolised at 0.25 h in series [9] amounted to 70%. The CC50 in series [1] and in series [4] was more than 25 µM in each case. Besides, the EC50 in series [5] came to 0.04 µM. Further, the “fold change (FC)” value in series [3] is given as 10. Moreover, the metabolised at 0.25 h, 5 µM in series [10] stood at 95%. In [11], the clearance is 86.7 mL/min/kg.

Turning to `COc1ccc2c(c1)C=C1CN(C)CCCCN(C)S(=O)(=O)NC(=O)c3ccc4c(C5CCCCC5)c-2n(c4c3)C1`, the CC50 in series [1] and in series [4] was more than 25 µM throughout. A half-maximal response in series [5] (EC50) required 2.34 µM. For the same compound, the “fold change (FC)” value in series [3] is 10.

On to `COc1ccc2c(c1)[C@H]1C[C@@]13Cn1c-2c(C2CCCCC2)c2ccc(cc21)C(=O)NS(=O)(=O)N(C)CCOCCN(C)C3=O`, for which the CC50 in series [1] and in [4] was more than 25 µM in each case. Moreover, the EC50 in [5] came to 0.8 µM. For the same compound, the “fold change (FC)” value in series [3] is 10.

With `COc1ccc2c(O[C@@H]3C[C@H]4C(=O)N[C@]5(C(=O)NS(=O)(=O)C6CC6)C[C@H]5/C=C\CCCCN(C)C(=O)[C@@H]4C3)cc(-c3nc(C(C)C)cs3)nc2c1C`, the result in [12] and in series [15] was Active. Further, the outcome in series [13], in [14] and in series [16] was inactive.
